Source: PubChem
SIRT5 inh = sirtuin-5 (human) deacylase inhibition | inhibition, % at 15 µM | Purified SirT5, succinyl-peptide AMC, trypsin-coupled fluorescence | Q9NXA8 | 330,000 tested, 1.1% active; in the data active means inhibition above about 15%
Target sequence (Q9NXA8 whole entry, looked up): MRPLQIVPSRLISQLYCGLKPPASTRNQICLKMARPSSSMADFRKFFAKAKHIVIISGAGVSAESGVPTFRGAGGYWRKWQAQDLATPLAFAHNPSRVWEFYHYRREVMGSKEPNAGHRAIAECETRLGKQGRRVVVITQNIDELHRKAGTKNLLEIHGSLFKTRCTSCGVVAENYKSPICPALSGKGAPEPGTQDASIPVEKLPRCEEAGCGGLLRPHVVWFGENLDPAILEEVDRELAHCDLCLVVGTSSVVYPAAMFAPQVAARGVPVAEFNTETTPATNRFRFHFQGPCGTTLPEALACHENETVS
rRNA inh HTS = selective bacterial rRNA inhibition in E. coli. E. coli WT GFP vs humanized-ribosome RFP mutants, fluorescence, 24 h; hits give low values; DMSO median 0, no signal -100. GFP signal change (wild-type ribosome), % (no concentration beside the values). 350,000 tested, 1.6% active. AID 720706;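 active means significant combined selectivity score with lowered wild-type GFP, culture density cut under 30%, mutant RFP and density less affected; inactive means any of these conditions unmet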
Cneo AK release = causes C. neoformans cell lysis. adenylate kinase release luminescence, 4 h; normalised: neutral wells 0, clomiphene wells 100. 360,000 tested, 0.2% active. lysis activity, % at 15 µM;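 active means mean lysis activity across replicates of at least 80%, whatever share of replicates individually reach that level; inactive means mean lysis activity below 80%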
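Assay system: log-phase C. neoformans yeast / Quantity: yeast cell density of 5 × 10^6 cells/mL / Medium: fresh YPD growth medium / Compound: single dose / Timing: static 4 h at 37 °C with compound, 1 h detection / Measured by: adenylate kinase release luminescence / Read-out: lysis from increased AK signal / Benchmarks: Clomiphene as positive lysis control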
Statin myotox sup = suppressors of simvastatin-induced myotoxicity in C2C12 myotubes. ATP luminescence, 48 h; scaled: DMSO 0, geranylgeraniol control 100. rescue of ATP level, % at 7.49 µM. 330,000 tested, 0.78% active;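 active means mean ATP rescue above about 67%, or every replicate alone reaching that limit, limit read from the data, passing the limit was not always enough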;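 further: myotubes were challenged with 10 µM simvastatin during compound exposure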
PGC1a acetyl inh = PGC1a acetylation modulation, inhibitor mode | U2OS PGC1a acetylation, AlphaScreen anti-acetyl-lysine; with virally co-expressed GCN5 acetyltransferase | inhibition, % at 15.6 µM | 350,000 tested, 0.17% active | AID 651687;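 active means every replicate shows inhibition of at least 40%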;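 further: 0% = neutral control wells and 100% = positive control wells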
S100A4 inh HTS = S100A4-myosin IIA interaction inhibition. 360,000 tested, 0.14% active. AID 652163. inhibition, % at 10.7 µM. S100A4/TAMRA-MyoIIA peptide fluorescence polarization;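 active means mean inhibition of at least 70% across replicates, with every replicate also reaching that level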
Target sequence (P26447 whole entry, looked up): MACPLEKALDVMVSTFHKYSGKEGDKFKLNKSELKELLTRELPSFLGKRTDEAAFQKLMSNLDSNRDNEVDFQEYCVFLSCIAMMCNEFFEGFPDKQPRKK
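incubation = readout 5 min after mixing, signal stable up to 60 min | system = S100A4 monomer protein | buffer or medium = HEPES pH 7.2 with CaCl2, KCl, NaCl, DTT, Triton | benchmarks = neutral control DMSO, positive control TFP | also added = fluorescent myosin IIA peptide, 5 nM | compound dosing = one concentration per compound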
An asterisk follows results filed as active; · = not tested or not shown; ! = a repeat was not active. Sampled rows, rich in hits. Any-hit rate of the full collection: about 3%.

SMILES | SIRT5 inh | rRNA inh HTS | Cneo AK release | Statin myotox sup | PGC1a acetyl inh | S100A4 inh HTS
CCS(=O)(=O)c1ccc2oc(Nc3ccc(OC)cc3)nc2c1 | -2.5 | 12.3 | -3.0 | 4.6 | 1.2 | -0.6
CO[C@H]1CN(C)C(=O)c2cc(NC(=O)Nc3cccc(Cl)c3)ccc2OC[C@H](C)NC[C@H]1C | 1.8 | -6.0 | 0.0 | -25.2 | -2.1 | 6.5
COc1ccc(S(=O)(=O)N[C@@H]2CC[C@H](CC(=O)O)O[C@@H]2CO)cc1 | 0.5 | 0.9 | -0.6 | -4.3 | 3.4 | -2.7
CO[C@@H]1CN(C)C(=O)c2ccc(NS(=O)(=O)c3cn(C)cn3)cc2OC[C@H](C)N(C)C[C@@H]1C | -2.6 | 1.0 | 53.8 | -2.7 | 1.6 | -29.9
COc1ccc(CN(C)C[C@@H]2Oc3ccc(NS(=O)(=O)c4ccc(F)cc4)cc3CC(=O)N([C@H](C)CO)C[C@H]2C)cc1 | -0.9 | -1.6 | 1.0 | 74.8* | 0.5 | 1.0
CCNC(=O)[C@H]1[C@H](CO)[C@H]2Cn3c(ccc(/C=C/c4ccccc4)c3=O)[C@@H]1N2 | -85.7 | 1.7 | 1.8 | -5.8 | 3.0 | 7.3
O=S(=O)(Nc1cc(Sc2ncn[nH]2)c(O)c2ccccc12)c1ccccc1 | 1.4 | -52.0 | · | · | 72.4* | 5.0
C[C@@H]1CCCCO[C@@H](CN(C)C(=O)Nc2ccc(F)cc2)[C@H](C)CN([C@H](C)CO)C(=O)c2cc(NC(=O)c3ccncc3)ccc2O1 | 2.5 | -1.4 | -4.0 | · | 4.9 | 34.6
C[C@@H]1CCCCO[C@@H](CN(C)C(=O)Nc2ccc(C(F)(F)F)cc2)[C@H](C)CN([C@@H](C)CO)C(=O)c2cc(NC(=O)c3ccccc3)ccc2O1 | -7.4 | 6.5 | 0.2 | 75.5* | · | 0.2
Cc1ccc(S(=O)(=O)c2nc(Cc3ccccc3)oc2N2CCOCC2)cc1 | 18.3* | 0.0 | 1.0 | 8.0 | -4.2 | -0.3
CC1Cc2cc(S(=O)(=O)N3CCN(c4ccc(Cl)cc4)CC3)ccc2N1C(=O)C1CC1 (stereo not drawn) | -3.4 | 3.7 | 10.4 | 9.3 | 2.6 | -6.0
C[C@@H]1CN([C@@H](C)CO)C(=O)c2cc(NS(=O)(=O)c3ccc(Cl)cc3)ccc2O[C@@H]1CN(C)Cc1ccc(C(F)(F)F)cc1 | · | 1.4 | · | · | -2.5 | ·
CCC(=O)Nc1ccc2c(c1)OC[C@@H](C)N(Cc1nccs1)C[C@H](C)[C@H](OC)CN(C)C2=O | 0.5 | -4.5 | -2.0 | -2.3 | -7.8 | 0.3
Cc1cc(N/N=C/c2ccccc2F)nc(NCc2ccccc2)n1 | -3.5 | -29.6* | · | -9.8 | · | 0.2
O=C1C2CC=C(Cl)CC2C(=O)N1CCc1c[nH]c2ccccc12 (stereo not drawn) | · | -25.5* | -2.0 | -1.1 | -7.5 | -1.7
N#Cc1cccc(-c2ccc(C3[C@H]4CNC[C@@H]3N4C(=O)Nc3ccc(F)cc3)cc2)c1 (stereo partly drawn) | -3.1 | -8.1 | · | · | 6.4 | -18.9
COc1ccc(-c2csc(C(NC(C)=O)c3cccc(F)c3)n2)cc1 (stereo not drawn) | · | 4.7 | -0.9 | 76.1* | 6.1 | 4.6
COc1ccc(NC(=O)N(C)C[C@H]2Oc3c(NS(=O)(=O)c4ccc(F)cc4)cccc3C(=O)N([C@H](C)CO)C[C@H]2C)cc1 | · | 3.7 | 1.7 | 14.7 | -3.7 | ·
Nc1ccc(C(=O)Nc2ccc3c(O)cc(S(=O)(=O)O)cc3c2)cc1 | 65.8* | 4.9 | -2.6 | 3.2 | -6.5 | -21.1
Cc1ccc(CNC(=O)CN2c3cccc4cccc(c34)S2(=O)=O)cc1 | 5.6 | 3.4 | · | -0.9 | 8.3 | -4.8
O=C(c1ccc([N+](=O)[O-])cc1)N(Cc1ccccc1)Cc1ccccc1 | 8.9 | -25.8* | 2.5 | -4.3 | -4.7 | -3.7
c1ccn2c(c1)nc1c2nc2ccccn21 | · | · | 1.0 | 167.9* | -37.0 | ·
CC(C)=NNc1nc(-c2ccc([N+](=O)[O-])cc2)cs1 | 6.1 | -34.5* | · | · | -0.8 | -7.1
COc1ccc(NC(=O)N(C)C[C@H]2Oc3ccc(NS(=O)(=O)c4cccs4)cc3CC(=O)N([C@@H](C)CO)C[C@@H]2C)cc1 | · | 3.0 | 0.7 | -22.7 | 2.4 | ·
CCOC(=O)C1CCN(C(=O)Cn2cc(C(=O)OC)c3ccccc32)CC1 | 18.2* | 6.8 | -3.7 | 4.6 | -0.2 | -0.1
SMILES | SIRT5 inh | rRNA inh HTS | Cneo AK release | Statin myotox sup | PGC1a acetyl inh | S100A4 inh HTS
Cc1ccc(N/N=C(\C#N)C(N)=S)cc1C | -2.8 | -33.4* | · | · | · | 8.7
C[C@@H]1CN([C@H](C)CO)C(=O)c2cc(NC(=O)Cc3cn(C)c4ccccc34)ccc2O[C@@H]1CN(C)C(=O)Nc1ccc(F)cc1 | 3.2 | -3.1 | 41.1 | 20.9 | -2.1 | 15.7
C[C@H]1CN([C@@H](C)CO)C(=O)CCCn2nncc2CO[C@@H]1CN(C)C(=O)c1ccc2ccn(C)c2c1 | 37.6*! | 2.3 | 3.0 | 0.3 | 9.7 | 2.3
C/C=C/c1ccc([C@H]2[C@@H](CO)N3C(=O)CN(C(=O)Nc4cccc(OC)c4)C[C@@H]23)cc1 | -2.9 | -3.8 | · | · | 5.5 | 6.8
COc1cccc(S(=O)(=O)N(C)C[C@@H]2OCc3ccccc3-c3ccccc3C(=O)N([C@@H](C)CO)C[C@@H]2C)c1 | 1.9 | -2.5 | 99.9* | · | -12.8 | 5.1
CNC[C@H]1Oc2cc(C#CC3(O)CCCC3)ccc2S(=O)(=O)N([C@H](C)CO)C[C@H]1C | 3.7 | 3.2 | 1.7 | 3.8 | 17.1 | -4.9
CN1CCN(C(=O)C[C@H]2CC[C@H]3[C@@H](COC[C@H](O)CN3C(=O)Cc3ccccc3)O2)CC1 | 1.0 | 2.3 | 1.3 | -16.6 | 4.3 | 6.6
COc1cccc(NC(=O)Cn2c(CCC(=O)O)ccc2-c2ccc(Cl)cc2)c1 | -2.5 | -4.5 | · | 18.9 | 0.0 | -3.3
C[C@@H]1CCCCO[C@H](CN(C)C(=O)Nc2ccccc2)[C@@H](C)CN([C@H](C)CO)C(=O)c2cc(NC(=O)NC3CCCCC3)ccc2O1 | 0.9 | 3.0 | 6.8 | · | -3.3 | 12.4
CCOC(=O)N1CCN(C(=O)c2ccc3c(=O)n(CCc4ccccc4)c(=O)[nH]c3c2)CC1 | · | · | -0.6 | 176.9* | -13.3 | ·
CN(C)CC(=O)N1CC2(C1)[C@@H](c1ccccc1)[C@@H](CO)N2S(C)(=O)=O | 1.2 | 1.7 | · | · | -7.0 | 90.6*
CCCN(C)C[C@H]1Oc2ncc(-c3cccc(C#N)c3)cc2C(=O)N([C@H](C)CO)C[C@@H]1C | 1.5 | 5.1 | -9.9 | 10.4 | 4.6 | 25.9
Cc1ccccc1S(=O)(=O)N1C[C@H](O)COC[C@@H]2O[C@@H](CC(=O)NCc3ccccc3Cl)CC[C@H]21 | 9.1 | -1.3 | -2.9 | 10.0 | 0.1 | 114.5*
Cc1ccc(C)c(NC(=O)CSc2nnc(C3CCCCC3)o2)c1 | · | 4.2 | -7.3 | 71.4* | · | 2.3
O=C(/C=C/c1ccc(Cl)cc1)NC1CC2CCC1C2 (stereo not drawn) | -1.7 | -50.0 | -2.8 | 1.4 | -6.4 | 2.8
CCOC(=O)c1c(-c2ccc(OC)c(OC)c2)csc1NC(=O)C1CCCO1 (stereo not drawn) | -0.8 | -37.0* | · | · | 6.4 | -8.8
